From ChEMBL document CHEMBL1154676, “Synthetic mRNA splicing modulator compounds with in vivo antitumor activity” (J Med Chem, 2009) come the findings set out here.

As usually defined, the IC50 is the concentration needed to halve the response being measured. A higher IC50 goes with weaker potency in that assay. As a reminder, the half-life is the time needed for the level to fall by half in the phase considered.

Data set [1] in a line: Cytotoxicity against human JeKo1 cells after 72 hrs by XTT assay. In kind it is functional, cell-based. The note with it: JeKo-1, 72 h. An outline of the steps:
(§1)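 Cells grown at 37 °C, 5% CO2; HFF in DMEM with 10% FBS, PrEC in prostate epithelial growth medium. Adherent lines seeded overnight, suspension lines same day; compounds diluted from DMSO stocks into media at various final concentrations, 72 h exposure. XTT reagent added 4 h, absorbance 490 nm (reference 690 nm). Growth as % of vehicle; IC50 from sigmoidal dose-response fit; mean ± SEM, three independent experiments.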
In general terms: Tetrazolium dyes change colour on reduction, which living cells bring about.

The test system of a further data set is PC-3. In words: Cytotoxicity against human PC3 cells after 72 hrs by XTT assay. The data set is classed as functional, cell-based. The note with it: PC-3, 72 h. An outline of the steps:
as §1

Another data set relates to WiDr. In words: Cytotoxicity against human WiDr cells after 72 hrs by XTT assay. In kind it is functional, cell-based. In outline:
as §1

Data set [2] is described as follows: Chemical stability in phosphate buffer assessed as half life at pH 7.4 at 37 degC. In kind it is physicochemical.
The test system of the next data set is JVM-2. In words: Cytotoxicity against human JVM2 cells after 72 hrs by XTT assay. The data set is classed as functional, cell-based. The note with it: JVM-2, 72 h. In outline: as §1
Data set [3] concerns HeLa. Description: Inhibition of spliceosome splicing activity in human HeLa cells assessed as mRNA products at 0.5 to 10 uM by autoradiography. In kind it is cell-based.
The test system of data set [4] is HeLa. Description: Anticancer activity in human HeLa cells assessed as aggregation of SC35 and SF3b protein SAP155 at 10 uM after 4 hrs by immunofluorescence analysis. In kind it is functional, cell-based. In outline:
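HeLa cells on glass coverslips exposed 4 h to 10 μM compound in DMSO (DMSO-only control), fixed in cold methanol at −20 °C for 10 min. Stained with anti-SC35 or anti-SAP155 primary (1/100, 1 h, 37 °C), then Alexa Fluor 488 anti-mouse secondary (1/200). Splicing-factor distribution imaged by fluorescence microscopy at 60X.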

For the next data set, the system named is JeKo-1. In words: Anticancer activity against human JeKo1 cells transplanted in Es-1/SCID mouse assessed as decrease in tumor volume at 50 to 100 mg/kg, iv measured after 25 days. In kind it is functional, organism-based.

Active and inactive are the calls of the source. Where only a bound is given, the exact number is not on record here.

For the molecule `CC(/C=C/[C@@H]1C[C@]2(CO2)CC(C)(C)O1)=C\C[C@H]1CC[C@@H](NC(=O)/C=C\[C@H](C)OC(=O)c2cccn2C)CC1`, the IC50 amounted to 0.39 µM in data set [1], 4.3 µM in the data set on PC-3 and 0.39 µM in the data set with WiDr.

Regarding `CC(=O)O[C@@H](C)/C=C\C(=O)N[C@@H]1C[C@H](C)[C@H](C/C=C(C)/C=C/[C@H]2O[C@](C)(O)C[C@@]3(CO3)[C@@H]2O)O[C@@H]1C`, in data set [2], the half-life is 4 h.

In the case of `CC(/C=C/[C@@H]1C[C@]2(CO2)CC(C)(C)O1)=C\C[C@H]1CC[C@@H](NC(=O)/C=C\[C@H](C)O)CC1`, the IC50 was 1.6 µM in data set [1], 10 µM in the data set on PC-3, 10 µM in the data set on WiDr and 1.5 µM in the data set on JVM-2.

Consider `CC(/C=C/[C@@H]1C[C@]2(CO2)CC(C)(C)O1)=C\C[C@H]1CC[C@@H](NC(=O)/C=C\[C@H](C)OC(=O)N2CCN(C)CC2)CC1`, for which the IC50 was > 0.5 µM in data set [1], > 2.5 µM in the data set with PC-3, > 1.25 µM with WiDr and > 0.5 µM with JVM-2.

Regarding `CC(/C=C/[C@@H]1C[C@]2(CO2)CC(C)(C)O1)=C\C[C@H]1CC[C@@H](NC(=O)/C=C\[C@H](C)OC(=O)N2CCN(CCO)CC2)CC1`, the concentration for half-maximal inhibition (IC50) is > 0.5 µM in data set [1], > 2.5 µM with PC-3, > 1.25 µM in the data set with WiDr and > 0.5 µM in the data set on JVM-2.

In the case of `CC(/C=C/[C@@H]1C[C@]2(CO2)CC(C)(C)O1)=C\C[C@H]1CC[C@@H](NC(=O)/C=C\[C@H](C)OC(=O)C2CCOCC2)CC1`, the half-maximal inhibitory concentration (IC50) is 0.45 µM in data set [1] and 2 µM with PC-3.

Take `CC(/C=C/[C@@H]1C[C@](O)(CCl)CC(C)(C)O1)=C\C[C@H]1CC[C@@H](NC(=O)/C=C\[C@H](C)OC(=O)N2CCN(C3CCCCCC3)CC2)CC1`: the values for the IC50 with PC-3, with WiDr and with JVM-2 were > 5 µM, > 1.25 µM and > 10 µM, respectively.

`CC(/C=C/[C@@H]1C[C@]2(CO2)CC(C)(C)O1)=C\C[C@H]1CC[C@@H](NC(=O)/C=C\[C@H](C)OC(=O)c2ccco2)CC1`: the half-inhibitory concentration (IC50) in data set [1] turned out to be 0.14 µM; in the data set with PC-3, 3.5 µM; with WiDr it was 0.14 µM.

On to `CC(/C=C/[C@@H]1C[C@]2(CO2)CC(C)(C)O1)=C\C[C@H]1CC[C@@H](NC(=O)/C=C\[C@H](C)OC(=O)c2cccnc2)CC1`, for which the IC50 in data set [1] was 0.17 µM; in the data set on PC-3, 8.1 µM; with WiDr, 0.17 µM.

On to `CC(=O)O[C@@H](C)/C=C\C(=O)N[C@H]1CC[C@@H](C/C=C(C)/C=C/[C@@H]2C[C@]3(CO3)CC(C)(C)O2)CC1`, for which the IC50 in data set [1] is 0.1 µM.

On to `COc1cccc(N2CCN(C(=O)O[C@@H](C)/C=C\C(=O)N[C@H]3CC[C@@H](C/C=C(C)/C=C/[C@@H]4C[C@]5(CO5)CC(C)(C)O4)CC3)CC2)c1`, for which the IC50 in data set [1] was > 0.5 µM; in the data set with PC-3 it was > 2.5 µM; with WiDr, > 1.25 µM; in the data set on JVM-2, > 0.5 µM.

`CC(/C=C/[C@@H]1C[C@]2(CO2)CC(C)(C)O1)=C\C[C@H]1CC[C@@H](NC(=O)/C=C\[C@H](C)OC(=O)C2CCN(C)CC2)CC1`: the IC50 in data set [1] was > 1 µM; in the data set on PC-3, 10 µM.

`CC(/C=C/[C@@H]1C[C@]2(CO2)CC(C)(C)O1)=C\C[C@H]1CC[C@@H](NC(=O)/C=C\[C@H](C)OC(=O)N2CCN(C3CCCCCC3)CC2)CC1`: the half-inhibitory concentration (IC50) is > 5 µM with PC-3 and > 1 µM with JVM-2.

As for `CC(/C=C/[C@@H]1C[C@]2(CO2)CC(C)(C)O1)=C\C[C@H]1OC[C@@H](NC(=O)/C=C\[C@H](C)OC(=O)C(C)C)CO1`, the result with HeLa [3], in the data set with HeLa [4] and in the data set on JeKo-1 was Active. Besides, half-maximal inhibition in data set [1] (IC50) required 0.15 µM.

On to `CC(/C=C/[C@@H]1C[C@]2(CO2)CC(C)(C)O1)=C\C[C@H]1CC[C@@H](NC(=O)/C=C\[C@H](C)OC(=O)c2ccccc2)CC1`, for which the IC50 was 0.41 µM in data set [1], 4.9 µM in the data set with PC-3 and 0.41 µM in the data set on WiDr.

For the molecule `CC(/C=C/[C@@H]1C[C@]2(CO2)CC(C)(C)O1)=C\C[C@H]1CC[C@@H](NC(=O)/C=C\[C@H](C)OC(=O)C2CCN(c3ccnc(C(F)(F)F)n3)CC2)CC1`, the IC50 in data set [1] is > 1 µM; in the data set on PC-3 it was > 10 µM; in the data set with WiDr, > 1 µM.
